Experimental data: ChEMBL document CHEMBL4270482, “Cytotoxic Fusicoccane-Type Diterpenoids from Streptomyces violascens Isolated from Ailuropoda melanoleuca Feces” (J Nat Prod, 2017)
Where a name gives a salt, the structure may show the parent alone. Active and inactive are the calls of the source. The calls are words filed in the database; no cut-off is given here.

Assays:
BGC-823 [1] = assay: Cytotoxicity against human BGC823 cells assessed as inhibition of growth at 200 uM incubated for 72 hrs by MTT assay; format: functional; details: for inhibition at 200 µM: BGC-823, 72 h
NCI-H460 [2] = assay: Cytotoxicity against human NCI-H460 cells assessed as inhibition of growth at 200 uM incubated for 72 hrs by MTT assay; format: functional; details: for inhibition at 200 µM: NCI-H460, 72 h
HCT-116 [3] = assay: Cytotoxicity against human HCT116 cells assessed as inhibition of growth at 200 uM incubated for 72 hrs by MTT assay; format: functional; details: for inhibition at 200 µM: HCT-116, 72 h
HeLa [4] = assay: Cytotoxicity against human HeLa cells assessed as inhibition of growth at 200 uM incubated for 72 hrs by MTT assay; format: functional
SMMC-7721 [5] = assay: Cytotoxicity against human SMMC7721 cells assessed as inhibition of growth at 200 uM incubated for 72 hrs by MTT assay; format: functional; details: for inhibition at 200 µM: SMMC-7721, 72 h
BGC-823 [6] = assay: Cytotoxicity against human BGC823 cells assessed as inhibition of growth incubated for 72 hrs by MTT assay; format: functional, cell-based; details: BGC-823, 72 h
Outline: (§1)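 Cells grown in RPMI-1640 or DMEM with 10% heat-inactivated FBS. Exposed to six concentrations (100, 33, 10, 3.3, 1.0, 0.33 μM) for 72 h at 37 °C. MTT (5 mg/mL, 10 μL) added for 4 h, then medium removed and DMSO added, absorbance read at 570 nm. IC50 is the concentration giving 50% lower absorbance than control. Mean ± SD of three independent experiments; adriamycin positive control.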

NCI-H460 [7] = assay: Cytotoxicity against human NCI-H460 cells assessed as inhibition of growth incubated for 72 hrs by MTT assay; format: functional, cell-based; details: NCI-H460, 72 h; outline: as §1
HCT-116 [8] = assay: Cytotoxicity against human HCT116 cells assessed as inhibition of growth incubated for 72 hrs by MTT assay; format: functional, cell-based; details: HCT-116, 72 h; outline: as §1
HeLa [9] = assay: Cytotoxicity against human HeLa cells assessed as inhibition of growth incubated for 72 hrs by MTT assay; format: functional, cell-based; outline: as §1
SMMC-7721 [10] = assay: Cytotoxicity against human SMMC7721 cells assessed as inhibition of growth incubated for 72 hrs by MTT assay; format: functional, cell-based; details: SMMC-7721, 72 h; outline: as §1
SMMC-7721 [11] = assay: Cytotoxicity against human SMMC7721 cells assessed as inhibition of growth at 0.6 to 5.5 uM incubated for 24 hrs by MTT assay; format: functional, cell-based
Outline: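 SMMC7721 viability measured by MTT after exposure to 0, 0.61, 1.83, 5.49 or 16.5 μM for 0, 24, 48 and 72 h. Vehicle-treated cells served as control. Mean ± SD, n = 3.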

SMMC-7721 [12] = assay: Inhibition of cell adhesion of human SMMC7721 cells at 0.61 to 5.49 uM incubated for 1 hr by matrigel based assay; format: functional
Outline: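 Wells coated overnight with Matrigel in 0.5% serum-free RPMI-1640, blocked with 2% BSA for 30 min and washed with PBS. SMMC7721 cells (2 × 10^4/well) added with 0.61, 1.83 or 5.49 μM and left to adhere for 1 h. Medium removed, 0.2% crystal violet applied for 10 min, dye dissolved in DMSO, OD read at 540 nm. Mean ± SD, n = 3.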

SMMC-7721 [13] = assay: Inhibition of cell migration of human SMMC7721 cells incubated for 24 hrs by H and E staining based transwell chamber assay; format: functional
Outline: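 Transwell migration: 4 × 10^5 SMMC7721 cells in RPMI-1640 with 0.1% FBS plus 0.61, 1.83 or 5.49 μM placed in upper chamber; lower chamber held RPMI-1640 with 10% FBS. Cells on the lower membrane surface fixed in paraformaldehyde for 30 min and stained with H&E for 5 min. Methods give 6 h, legend gives 24 h. Vehicle control; mean ± SD, n = 3.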

[14] = molecular target: 72 kDa type IV collagenase (Homo sapiens) (UniProt P08253); assay: Inhibition of MMP2 activity in human SMMC7721 cells incubated for 24 hrs by gelatin zymography; format: cell-based
Chain of 72 kDa type IV collagenase (Homo sapiens) (P08253 110-660 limits assumed): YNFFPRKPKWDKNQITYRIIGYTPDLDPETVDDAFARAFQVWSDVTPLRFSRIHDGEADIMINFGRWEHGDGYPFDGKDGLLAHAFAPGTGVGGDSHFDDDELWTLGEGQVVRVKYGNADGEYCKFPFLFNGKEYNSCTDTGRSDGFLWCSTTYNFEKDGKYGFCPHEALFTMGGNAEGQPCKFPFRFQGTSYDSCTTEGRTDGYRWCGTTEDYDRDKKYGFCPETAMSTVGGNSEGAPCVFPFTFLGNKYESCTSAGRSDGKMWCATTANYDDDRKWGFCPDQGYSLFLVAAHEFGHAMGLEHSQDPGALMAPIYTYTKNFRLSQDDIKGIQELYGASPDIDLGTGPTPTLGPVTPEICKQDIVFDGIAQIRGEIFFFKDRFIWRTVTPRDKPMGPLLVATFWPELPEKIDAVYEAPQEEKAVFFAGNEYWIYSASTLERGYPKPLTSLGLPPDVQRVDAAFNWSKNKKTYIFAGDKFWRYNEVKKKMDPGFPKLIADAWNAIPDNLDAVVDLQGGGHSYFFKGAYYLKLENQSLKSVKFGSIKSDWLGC
Outline: (§2)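 SMMC7721 cells (2 × 10^5/well) treated with 0.61, 1.83 or 5.49 μM for 24 h. Culture supernatants run on 10% SDS-PAGE containing 0.1% gelatin. Gels washed in 2.5% Triton X-100 (three 1-h washes), then incubated 36 h at 37 °C in 50 mM Tris-HCl, 10 mM CaCl2, 1 μM ZnCl2, 0.2 M NaCl, pH 7.6. Coomassie R250 stain; bands at 72 kDa (MMP-2) and 92 kDa (MMP-9) quantified by densitometry. Mean ± SD, n = 3.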

[15] = molecular target: Matrix metalloproteinase-9 (Homo sapiens) (UniProt P14780); assay: Inhibition of MMP9 activity in human SMMC7721 cells incubated for 24 hrs by gelatin zymography; format: cell-based; outline: as §2
Chain of Matrix metalloproteinase-9 (Homo sapiens) (P14780 whole entry): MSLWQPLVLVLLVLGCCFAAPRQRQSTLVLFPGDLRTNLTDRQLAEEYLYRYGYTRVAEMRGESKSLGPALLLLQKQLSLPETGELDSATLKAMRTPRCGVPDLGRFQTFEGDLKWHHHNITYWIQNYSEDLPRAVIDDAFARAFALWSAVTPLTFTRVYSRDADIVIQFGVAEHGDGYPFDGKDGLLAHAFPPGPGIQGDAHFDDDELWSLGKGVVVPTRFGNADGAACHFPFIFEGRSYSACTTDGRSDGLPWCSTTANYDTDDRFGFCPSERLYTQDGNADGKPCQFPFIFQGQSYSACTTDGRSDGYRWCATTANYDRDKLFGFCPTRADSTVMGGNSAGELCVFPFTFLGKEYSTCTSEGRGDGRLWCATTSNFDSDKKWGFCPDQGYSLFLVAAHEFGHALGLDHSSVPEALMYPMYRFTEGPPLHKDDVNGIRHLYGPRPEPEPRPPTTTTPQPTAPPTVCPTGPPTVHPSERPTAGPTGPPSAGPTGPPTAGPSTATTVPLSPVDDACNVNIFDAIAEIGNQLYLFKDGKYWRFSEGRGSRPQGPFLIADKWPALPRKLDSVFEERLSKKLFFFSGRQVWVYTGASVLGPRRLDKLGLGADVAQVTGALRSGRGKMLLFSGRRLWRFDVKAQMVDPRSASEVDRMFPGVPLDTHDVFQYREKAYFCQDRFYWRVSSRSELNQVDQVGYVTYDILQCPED

SMMC-7721 [16] = assay: Inhibition of MMP2 protein expression in human SMMC7721 cells at […] to 5.49 uM incubated for 24 hrs by Western blot analysis; format: functional, cell-based
Outline: (§3)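 SMMC7721 cells (5 × 10^5/well) treated with 0.61, 1.83 or 5.49 μM for 24 h, then lysed in RIPA buffer with protease inhibitors for 40 min on ice. Protein (60 μg) resolved on 10% SDS-PAGE and transferred to PVDF. Probed with MMP-2 or MMP-9 primary antibody and peroxidase-conjugated secondary, detected by chemiluminescence, normalized to GAPDH.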

SMMC-7721 [17] = assay: Inhibition of MMP9 protein expression in human SMMC7721 cells at […] to 5.49 uM incubated for 24 hrs by Western blot analysis; format: functional, cell-based; outline: as §3
SMMC-7721 [18] = assay: Inhibition of MMP2 gene expression in human SMMC7721 cells at […] to 5.49 uM incubated for 24 hrs by real-time PCR analysis; format: functional, cell-based
Outline: (§4)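 SMMC7721 cells (5 × 10^5/well) treated with 0.61, 1.83 or 5.49 μM for 24 h. Total RNA analysed by SYBR Green qPCR using MMP-2 and MMP-9 specific primers. Cycling: 95 °C for 10 min, then 44 cycles of 95 °C 10 s, 60 °C 20 s, 72 °C 20 s. GAPDH internal control.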

SMMC-7721 [19] = assay: Inhibition of MMP9 gene expression in human SMMC7721 cells at […] to 5.49 uM incubated for 24 hrs by real-time PCR analysis; format: functional, cell-based; outline: as §4

Row | Structure (SMILES) | inhibition at 200 µM (BGC-823 [1]) | inhibition at 200 µM (NCI-H460 [2]) | inhibition at 200 µM (HCT-116 [3]) | inhibition at 200 µM (HeLa [4]) | inhibition at 200 µM (SMMC-7721 [5]) | IC50 (BGC-823 [6]) | IC50 (NCI-H460 [7]) | IC50 (HCT-116 [8]) | IC50 (HeLa [9]) | IC50 (SMMC-7721 [10]) | further results
1 | CC(C)[C@H]1C[C@H](O)[C@]2(C)C[C@@H]3[C@H](CO)C[C@@H](O)[C@H]3[C@@](C)(O)C/C=C/12 | 50% | 50% | 50% | 50% | 50% | > 100 µM | > 100 µM | > 100 µM | > 100 µM | > 100 µM | –
2 | COc1cccc2c1C(=O)c1c(O)c3c(c(O)c1C2=O)C[C@@](O)(C(=O)CO)C[C@@H]3O[C@H]1C[C@H](N)[C@H](O)[C@H](C)O1 [DOXORUBICIN HYDROCHLORIDE] | – | – | – | – | – | 1.5 µM | 1 µM | 1.4 µM | – | 2.2 µM | –
3 | CC(C)[C@H]1C[C@@H](O)[C@]2(C)C[C@@H]3[C@H](CO)C[C@@H](O)[C@H]3[C@@](C)(O)C/C=C/12 | 50% | 50% | 50% | 50% | 50% | > 100 µM | > 100 µM | > 100 µM | > 100 µM | > 100 µM | –
4 | CCC(=O)[C@@H](C)[C@H]1O[C@@](O)([C@H](C)C(=O)OC[C@H](C)[C@H]2CC[C@]3(C)C[C@@H]4[C@H](CO)C[C@@H](O)[C@H]4[C@@](C)(O)C/C=C/23)[C@H](C)C[C@H]1C | – | – | – | – | – | 7 µM | 4.1 µM | 6.7 µM | 6.7 µM | 8.9 µM | –
5 | CC(C)[C@H]1CC[C@]2(C)C[C@@H]3[C@H](CO)C[C@@H](O)[C@H]3[C@@](C)(O)C/C=C/12 | 90% | 90% | 90% | 90% | 90% | > 100 µM | > 100 µM | > 100 µM | > 100 µM | > 100 µM | –
6 | CCC(=O)[C@@H](C)[C@H]1O[C@@](O)([C@@H](C)C(=O)OC[C@H](C)[C@H]2CC[C@]3(C)C[C@@H]4[C@H](CO)C[C@@H](O)[C@H]4[C@@](C)(O)C/C=C/23)[C@H](C)C[C@H]1C | – | – | – | – | – | 9.5 µM | 6.1 µM | 8 µM | 9.3 µM | 14.1 µM | –
7 | CC(C)[C@@]1(O)CC[C@]2(C)C[C@@H]3[C@H](CO)C[C@@H](O)[C@H]3[C@@](C)(O)C/C=C\21 | – | – | – | – | – | > 100 µM | > 100 µM | > 100 µM | > 100 µM | > 100 µM | inhibition (BGC-823 [1]): inactive; inhibition (NCI-H460 [2]): inactive; inhibition (HCT-116 [3]): inactive; inhibition (HeLa [4]): inactive; inhibition (SMMC-7721 [5]): inactive
8 | CCCC(=O)[C@@H](C)[C@H]1O[C@@](O)([C@H](C)C(=O)OC[C@H](C)[C@H]2CC[C@]3(C)C[C@@H]4[C@H](CO)C[C@@H](O)[C@H]4[C@@](C)(O)C/C=C/23)[C@H](C)C[C@H]1C | – | – | – | – | – | 10.5 µM | 3.5 µM | 5.8 µM | 7.6 µM | 9.6 µM | Activity (SMMC-7721 [11]): inactive; inhibition (SMMC-7721 [12]): Active; inhibition (SMMC-7721 [13]): Dose-dependent effect; inhibition [14]: Dose-dependent effect; inhibition [15]: Dose-dependent effect; inhibition (SMMC-7721 [16]): Active; inhibition (SMMC-7721 [17]): Active; inhibition (SMMC-7721 [18]): Dose-dependent effect; inhibition (SMMC-7721 [19]): Dose-dependent effect
